Consider twelve molecules from ChEMBL document CHEMBL1142699 (J Med Chem, 2005).

Assay [1] concerns the target Nociceptin receptor (Cavia porcellus) (UniProt P47748). Nature of the assay: Maximal inhibition of electrically evoked contraction of guinea pig ileum. The assay is classed as functional, tissue-based.
The target of assay [2] is Nociceptin receptor (Mus musculus) (UniProt P35377). Nature of the assay: Maximal inhibition of electrically evoked contraction of mouse vas deferens. The assay is classed as functional, tissue-based.
Chain of Nociceptin receptor (Mus musculus) (P35377 whole entry): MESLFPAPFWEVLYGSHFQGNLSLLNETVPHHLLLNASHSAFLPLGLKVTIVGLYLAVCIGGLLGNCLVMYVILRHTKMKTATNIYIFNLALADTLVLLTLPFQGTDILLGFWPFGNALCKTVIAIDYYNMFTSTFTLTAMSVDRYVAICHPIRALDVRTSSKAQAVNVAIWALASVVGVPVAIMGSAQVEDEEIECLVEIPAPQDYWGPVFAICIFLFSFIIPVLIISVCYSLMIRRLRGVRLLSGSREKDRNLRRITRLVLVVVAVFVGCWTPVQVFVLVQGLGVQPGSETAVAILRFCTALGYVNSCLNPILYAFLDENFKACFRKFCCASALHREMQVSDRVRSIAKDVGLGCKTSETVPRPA
In assay [3] the target is Nociceptin receptor (Cavia porcellus, UniProt P47748). The experiment in a line: Inhibition of electrically evoked contraction of guinea pig ileum. In kind it is functional, tissue-based. An outline of the steps:
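Guinea pig ileum from albino animals (250-300 g), in Krebs at 37 °C under 0.3 g resting tension. Field-stimulated with 1 ms supramaximal pulses at 0.05 Hz; twitches recorded isotonically. After ~1 h equilibration, cumulative concentration-response curves in 0.5 log steps. […] 5-8 experiments.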

For assay [4], the target named is Nociceptin receptor (Mus musculus, UniProt P35377). Nature of the assay: Inhibition of electrically evoked contraction of mouse vas deferens. The assay is classed as functional. An outline of the steps: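 Vas deferens from male Swiss mice (25-30 g), in Mg2+-free Krebs at 33 °C under 0.3 g resting tension. Field-stimulated with 1 ms supramaximal pulses at 0.05 Hz; twitches recorded isotonically. After ~1 h equilibration, cumulative concentration-response curves in 0.5 log steps. […] 5-8 experiments.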
Chain of Nociceptin receptor (Mus musculus, UniProt P35377) (P35377 whole entry): as above

Assay [5] addresses Nociceptin receptor (Mus musculus) (UniProt P35377). The experiment in a line: Inhibition of electrically evoked contraction of mouse vas deferens; Effect evident only in some tissues. The conditions noted are these: filed as agonist. The assay is classed as functional.
The target is the same in assay [6]. Nature of the assay: Maximal inhibition of electrically evoked contraction of mouse vas deferens; Effect evident only in some tissues. In kind it is functional. As to conditions: filed as agonist.
Assay [7] has as its target Nociceptin receptor (Cavia porcellus) (UniProt P47748). The experiment in a line: Maximal inhibition of electrically evoked contraction of guinea pig ileum; Effect evident only in some tissues. The assay is classed as functional, tissue-based. As to conditions: filed as agonist.
Assay [8] shares this target. Nature of the assay: Inhibition of electrically evoked contraction of guinea pig ileum; Effect evident only in some tissues. The assay is classed as functional, tissue-based. As to conditions: filed as agonist.
The target of assay [9] is Nociceptin receptor (Mus musculus) (UniProt P35377). Nature of the assay: Antagonistic potency against N/OFQ in electrically evoked contraction of mouse vas deferens at 1 uM. In kind it is functional, tissue-based. Summed up:
(§1)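 Male Swiss mice (25-30 g). Vas deferens in 5 mL baths of Mg2+-free Krebs at 33 °C, 0.3 g tension, field-stimulated with supramaximal 1 ms pulses at 0.05 Hz, isotonic recording.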

Assay [10] addresses Nociceptin receptor (Cavia porcellus) (UniProt P47748). Nature of the assay: Antagonistic potency against N/OFQ in electrically evoked contractions of guinea pig ileum at 1 uM. In kind it is functional, tissue-based.
Assay [11] addresses T1, Nociceptin receptor (Homo sapiens, UniProt P41146). Nature of the assay: Receptor binding affinity for recombinant human N/OFQ peptide receptor (NOP) expressed in chinese hamster ovary cells. The assay is classed as cell-based, CHO.
Assay [12] deals with Nociceptin receptor (Mus musculus) (UniProt P35377). Nature of the assay: Antagonistic potency against N/OFQ in electrically evoked contraction of mouse vas deferens at 0.1 uM. The assay is classed as functional, tissue-based. An outline of the steps: as §1
The target of assay [13] is T1, Nociceptin receptor. Nature of the assay: Inhibition of forskolin stimulated cAMP levels in CHO cells expressing the human NOP receptor (CHOhNOP). (Changes in cAMP serve as a functional read-out for many G protein-coupled receptors.)

Numbered stars: 1 amine (or outer) side, 2 acyl side, 3 side chain; on linkers, the order of the positions; unused ones are H or OH. Square brackets hold non-standard residues; d marks the D form. Peptide text beside a SMILES is read from it. * marks the point of attachment. X1 = N[C@@H](Cc1ccccc1)CN(CC(=O)[*:2])[*:1]; Phe(4-F) = N[C@@H](Cc1ccc(F)cc1)C(=O)O; N(NH2)2 = NN(N)*; NHNH2 = NN*

T1 sequence (P41146 whole entry): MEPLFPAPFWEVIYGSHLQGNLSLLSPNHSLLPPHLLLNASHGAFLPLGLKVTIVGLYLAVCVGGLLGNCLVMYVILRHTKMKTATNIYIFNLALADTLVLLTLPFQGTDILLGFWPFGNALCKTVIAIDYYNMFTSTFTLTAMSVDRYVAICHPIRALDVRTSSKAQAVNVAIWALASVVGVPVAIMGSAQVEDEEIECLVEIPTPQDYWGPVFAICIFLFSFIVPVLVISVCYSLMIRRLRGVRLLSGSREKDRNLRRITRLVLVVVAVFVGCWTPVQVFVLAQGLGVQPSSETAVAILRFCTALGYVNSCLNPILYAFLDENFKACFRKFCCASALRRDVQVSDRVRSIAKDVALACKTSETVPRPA
Chain of Nociceptin receptor (Cavia porcellus) (P47748 whole entry): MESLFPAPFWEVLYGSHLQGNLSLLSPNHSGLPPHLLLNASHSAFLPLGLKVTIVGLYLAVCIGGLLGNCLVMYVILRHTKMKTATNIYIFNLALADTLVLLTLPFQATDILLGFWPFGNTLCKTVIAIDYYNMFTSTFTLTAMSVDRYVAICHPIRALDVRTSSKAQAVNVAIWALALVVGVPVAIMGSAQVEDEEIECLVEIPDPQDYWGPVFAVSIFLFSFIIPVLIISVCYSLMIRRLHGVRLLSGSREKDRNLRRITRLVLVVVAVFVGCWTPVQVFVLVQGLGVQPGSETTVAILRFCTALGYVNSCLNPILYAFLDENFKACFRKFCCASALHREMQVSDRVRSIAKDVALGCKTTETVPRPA
Chain of Nociceptin receptor (Cavia porcellus, UniProt P47748) (P47748 whole entry): as above

Turning to `C[C@H](NC(=O)CNC(=O)[C@@H](NC(=O)[C@H](Cc1ccccc1)NC(=O)CNC(=O)CNC(=O)[C@@H](N)Cc1ccccc1)[C@@H](C)O)C(=O)N[C@@H](CCCN=C(N)N)C(=O)N[C@@H](CCCCN)C(=O)N[C@@H](CO)C(=O)N[C@@H](C)C(=O)N[C@@H](CCCN=C(N)N)C(=O)N[C@@H](CCCCN)C(=O)N[C@@H](CCCN=C(N)N)C(=O)N[C@@H](CCCCN)C(=O)N[C@@H](CC(N)=O)C(=O)N[C@@H](CCC(=O)N(N)N)C(=O)NN`, the Emax in assay [1] came out at 52%; in [2], 95%.
With `CC(C)C[C@H](NC(=O)[C@H](CCCCN)NC(=O)[C@H](CCCN=C(N)N)NC(=O)[C@H](C)NC(=O)[C@H](CO)NC(=O)[C@H](CCCCN)NC(=O)[C@H](CCCN=C(N)N)NC(=O)[C@H](C)NC(=O)CNC(=O)[C@@H](NC(=O)[C@H](Cc1ccc(F)cc1)NC(=O)CNC(=O)CNC(=O)[C@@H](N)Cc1ccccc1)[C@@H](C)O)C(=O)N[C@@H](C)C(=O)N[C@@H](CC(N)=O)C(=O)N[C@@H](CCC(N)=O)C(N)=O`, the EC50 is 1.86 nM in [3] and 2.57 nM in assay [4]. The Emax is 56% in assay [1] and 92% in assay [2].
Consider `C[C@H](NC(=O)CNC(=O)[C@@H](NC(=O)[C@H](Cc1ccccc1)NC(=O)CNC(=O)CNC[C@@H](N)Cc1ccccc1)[C@@H](C)O)C(=O)N[C@@H](CCCN=C(N)N)C(=O)N[C@@H](CCCCN)C(=O)N[C@@H](CO)C(=O)N[C@@H](C)C(=O)N[C@@H](CCCN=C(N)N)C(=O)N[C@@H](CCCCN)C(=O)N[C@@H](CCCN=C(N)N)C(=O)N[C@@H](CCCCN)C(=O)N[C@@H](CC(N)=O)C(=O)N[C@@H](CCC(=O)N(N)N)C(=O)NN` (H-[X1]GFTGARKSARKRKNE(N(NH2)2)-NHNH2), for which the Activity entry in assay [5] is “Agonist”. Moreover, the Emax entry in assay [6] and in [7] was “Agonist” in each case. In assay [8], the “Log EC50” value is “Agonist”. The pKb in assay [9] amounted to 8.04; in assay [10], 7.47.
Turning to `C[C@H](NC(=O)CNC(=O)[C@@H](NC(=O)[C@H](Cc1ccccc1)NC(=O)CNC(=O)CNC(=O)CNCc1ccccc1)[C@@H](C)O)C(=O)N[C@@H](CCCN=C(N)N)C(=O)N[C@@H](CCCCN)C(=O)N[C@@H](CO)C(=O)N[C@@H](C)C(=O)N[C@@H](CCCN=C(N)N)C(=O)N[C@@H](CCCCN)C(=O)N[C@@H](CCCN=C(N)N)C(=O)N[C@@H](CCCCN)C(=O)N[C@@H](CC(N)=O)C(=O)N[C@@H](CCC(N)=O)C(N)=O`, the Ki in assay [11] was 129 pM.
Take `CC(C)C[C@H](NC(=O)[C@H](CCCCN)NC(=O)[C@H](CCCNC(=N)N)NC(=O)[C@H](C)NC(=O)[C@H](CO)NC(=O)[C@H](CCCCN)NC(=O)[C@H](CCCNC(=N)N)NC(=O)[C@H](C)NC(=O)CNC(=O)[C@@H](NC(=O)[C@H](Cc1ccccc1)NC(=O)CNC(=O)CNC(=O)[C@@H](N)Cc1ccccc1)[C@@H](C)O)C(=O)N[C@@H](C)C(=O)N[C@@H](CC(N)=O)C(=O)N[C@@H](CCC(N)=O)C(=O)O`: the Emax in assay [1] came out at 58%; in [2], 95%.
For `C[C@H](NC(=O)CNC(=O)[C@@H](NC(=O)[C@H](Cc1ccc(F)cc1)NC(=O)CNC(=O)CNC(=O)[C@@H](N)Cc1ccccc1)[C@@H](C)O)C(=O)N[C@@H](CCCNC(=N)N)C(=O)N[C@@H](CCCCN)C(=O)N[C@@H](CO)C(=O)N[C@@H](C)C(=O)N[C@@H](CCCNC(=N)N)C(=O)N[C@@H](CCCCN)C(=O)N[C@@H](CCCNC(=N)N)C(=O)N[C@@H](CCCCN)C(=O)N[C@@H](CC(N)=O)C(=O)N[C@@H](CCC(N)=O)C(N)=O`, the values for the EC50 in assay [3] and in [4] were 1.05 nM and 0.437 nM, respectively. In [11], the Ki is 4.79 pM.
On to `C[C@H](NC(=O)CNC(=O)[C@@H](NC(=O)[C@H](Cc1ccc(F)cc1)NC(=O)CNC(=O)CNC(=O)CNCc1ccccc1)[C@@H](C)O)C(=O)N[C@@H](CCCN=C(N)N)C(=O)N[C@@H](CCCCN)C(=O)N[C@@H](CO)C(=O)N[C@@H](C)C(=O)N[C@@H](CCCN=C(N)N)C(=O)N[C@@H](CCCCN)C(=O)N[C@@H](CCCN=C(N)N)C(=O)N[C@@H](CCCCN)C(=O)N[C@@H](CC(N)=O)C(=O)N[C@@H](CCC(=O)N(N)N)C(=O)NN`, for which the Activity entry in assay [5] was “Agonist”. The pKb is 7.97 in assay [12] and 7.82 in assay [12] (Cavia porcellus). Further, the Emax result in assay [6] and in assay [7] was “Agonist” throughout. Also, in [8], the “Log EC50” value is “Agonist”.
Consider `CC(C)C[C@H](NC(=O)[C@H](CCCCN)NC(=O)[C@H](CCCN=C(N)N)NC(=O)[C@H](C)NC(=O)[C@H](CO)NC(=O)[C@H](CCCCN)NC(=O)[C@H](CCCN=C(N)N)NC(=O)[C@H](C)NC(=O)CNC(=O)[C@@H](NC(=O)[C@H](Cc1ccc(F)cc1)NC(=O)CNC(=O)CNC(=O)CNCc1ccccc1)[C@@H](C)O)C(=O)N[C@@H](C)C(=O)N[C@@H](CC(N)=O)C(=O)N[C@@H](CCC(N)=O)C(N)=O`, for which the Activity result in assay [5] was “Agonist”. Besides, the Emax entry in [6] and in assay [7] was “Agonist” in each case. The “Log EC50” value in [8] was “Agonist”. The pKb in assay [9] stood at 6.61; in assay [10], 7.16.
As for `C[C@H](NC(=O)CNC(=O)[C@@H](NC(=O)[C@H](Cc1ccc(F)cc1)NC(=O)CNC(=O)CNC[C@@H](N)Cc1ccccc1)[C@@H](C)O)C(=O)N[C@@H](CCCN=C(N)N)C(=O)N[C@@H](CCCCN)C(=O)N[C@@H](CO)C(=O)N[C@@H](C)C(=O)N[C@@H](CCCN=C(N)N)C(=O)N[C@@H](CCCCN)C(=O)N[C@@H](CCCN=C(N)N)C(=O)N[C@@H](CCCCN)C(=O)N[C@@H](CC(N)=O)C(=O)N[C@@H](CCC(=O)N(N)N)C(=O)NN` (H-[X1]G[Phe(4-F)]TGARKSARKRKNE(N(NH2)2)-NHNH2), the pKb worked out at 9.2 in assay [12] and 8.48 in assay [12] (Cavia porcellus). Besides, the Emax entry in assay [7] is “Agonist”; in [2], 53%. The “Log EC50” value in assay [8] is “Agonist”.
Turning to `C[C@H](NC(=O)CNC(=O)[C@@H](NC(=O)[C@H](Cc1ccc(F)cc1)NC(=O)CNC(=O)CNC(=O)[C@@H](N)Cc1ccccc1)[C@@H](C)O)C(=O)N[C@@H](CCCN=C(N)N)C(=O)N[C@@H](CCCCN)C(=O)N[C@@H](CO)C(=O)N[C@@H](C)C(=O)N[C@@H](CCCN=C(N)N)C(=O)N[C@@H](CCCCN)C(=O)N[C@@H](CCCN=C(N)N)C(=O)N[C@@H](CCCCN)C(=O)N[C@@H](CC(N)=O)C(=O)N[C@@H](CCC(=O)N(N)N)C(=O)NN`, the values for the Emax in [1] and in assay [2] were 55% and 94%, respectively.
Turning to `C[C@H](NC(=O)CNC(=O)[C@@H](NC(=O)[C@H](Cc1ccccc1)NC(=O)CNC(=O)CNC(=O)[C@@H](N)Cc1ccccc1)[C@@H](C)O)C(=O)N[C@@H](CCCN=C(N)N)C(=O)N[C@@H](CCCCN)C(=O)N[C@@H](CO)C(=O)N[C@@H](C)C(=O)N[C@@H](CCCN=C(N)N)C(=O)N[C@@H](CCCCN)C(=O)N[C@@H](CCCN=C(N)N)C(=O)N[C@@H](CCCCN)C(=O)N[C@@H](CC(N)=O)C(=O)N[C@@H](CCC(N)=O)C(N)=O`, the EC50 in assay [3] was 1.12 nM; in assay [4], 0.759 nM; in assay [13], 0.1 nM. Besides, in assay [11], the Ki was 6.92 pM.
With `CC(C)C[C@H](NC(=O)[C@H](CCCCN)NC(=O)[C@H](CCCN=C(N)N)NC(=O)[C@H](C)NC(=O)[C@H](CO)NC(=O)[C@H](CCCCN)NC(=O)[C@H](CCCN=C(N)N)NC(=O)[C@H](C)NC(=O)CNC(=O)[C@@H](NC(=O)[C@H](Cc1ccccc1)NC(=O)CNC(=O)CNC(=O)[C@@H](N)Cc1ccccc1)[C@@H](C)O)C(=O)N[C@@H](C)C(=O)N[C@@H](CC(N)=O)C(=O)N[C@@H](CCC(N)=O)C(=O)O` [NOCICEPTIN], the EC50 is 5.25 nM in assay [3] and 5.37 nM in assay [4].

Broadly, the Emax is the greatest response seen or fitted, relative to the assay's reference. As a reminder, the EC50 is the midpoint of the concentration-response curve. Higher therefore signals lower potency in that assay. As a reminder, the pKb is the negative decadic logarithm of the Kb, by convention in mol/L. A high value points to a low Kb. What is called Ki is the equilibrium dissociation constant of an inhibitor or competing ligand from its target.
